High-throughput results as filed in PubChem BioAssay.
In the library only some 2.8% were active in any assay of this set; here they are far more common.
Mcl1-Noxa inh: Mcl-1/Noxa interaction inhibition. inhibition, % at 21.7 µM. Q07820. AID 1022. TR-FRET Mcl-1/Noxa peptide binding, 2 h. 220,000 tested, 1.5% active;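 active means compounds that cut the protein-peptide binding signal by more than 50% relative to plate controls in a single-dose test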;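 further: His-tagged Mcl-1 with rhodamine Noxa BH3 peptide and terbium anti-His antibody; 0% = Mcl-1 plus Noxa peptide wells and 100% = peptide-only wells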
Target sequence (Q07820 whole entry, looked up): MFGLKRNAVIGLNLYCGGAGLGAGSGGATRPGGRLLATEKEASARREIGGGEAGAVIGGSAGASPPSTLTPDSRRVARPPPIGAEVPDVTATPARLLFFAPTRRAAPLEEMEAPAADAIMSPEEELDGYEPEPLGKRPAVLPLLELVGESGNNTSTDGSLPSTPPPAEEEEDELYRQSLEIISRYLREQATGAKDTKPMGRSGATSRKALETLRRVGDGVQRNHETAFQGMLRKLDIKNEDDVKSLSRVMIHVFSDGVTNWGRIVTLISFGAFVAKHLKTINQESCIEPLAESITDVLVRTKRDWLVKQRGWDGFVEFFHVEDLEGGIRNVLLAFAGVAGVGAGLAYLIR
Arbovirus inh: antivirals against arbovirus infection. arbovirus infection cell-based antiviral screen. inhibition, % at 10 µM. 200,000 tested, 0.37% active; in the data active means inhibition above about 30%
m-calpain inh: blocks pig calpain II enzyme activity. purified calpain II, fluorogenic peptide substrate, 30 min. inhibition, % at 16 µM. 220,000 tested, 0.37% active. AID 1236;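 active means inhibition above about 50%, limit read from the data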
Bim-Mcl-1: human Bim-Mcl-1 interaction inhibition | Bead-based flow cytometry, Bim peptide-Mcl-1 binding | inhibition, % at 10 µM | 190,000 tested, 0.1% active; in the data active means inhibition above about 40%;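 further: 0% = no compound tracer wells and 100% = peptide blocker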
Biofilm kill mix: mixture kills Candida albicans biofilm cells; C. albicans biofilm persisters + clotrimazole, fluorescence viability; primary screen in compound mixtures of four per well; inhibition, % at 7.6 µM; 120,000 tested, 0.02% active;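 active means inhibition above 30.3% in the primary screen of four-compound pools, then above 30% when the compound was retested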;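 further: compounds exposed to preformed 24 h biofilms for 48 h; 0% = untreated biofilm control and 100% = clotrimazole plus chlorhexidine kill blank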
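Assay system: C. albicans biofilms / Medium: RPMI/MOPS medium, pH 7.0 / Schedule: biofilm formation 24 h, compound exposure 48 h, 37 °C / Measured by: Alamar Blue fluorescence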
Mcl1-Bid inh: disrupts binding of human Mcl-1 to Bid peptide | AID 1021 | Q07820 | TR-FRET Mcl-1/Bid-Dy647 peptide binding, 1536-well | inhibition, % at 21.7 µM | 220,000 tested, 0.97% active;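 active means compounds that cut the binding signal by more than half at the single screening dose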;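 further: His-tagged Mcl-1 with europium anti-His antibody binding Bid BH3 peptide; 0% = Mcl-1 plus peptide wells and 100% = peptide-only wells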
Starred values were filed as active, the others as inactive; i = inactive; / = no result given.

SMILES | Mcl1-Noxa inh | Arbovirus inh | m-calpain inh | Bim-Mcl-1 | Biofilm kill mix | Mcl1-Bid inh
CC1CCCCN1c1nnc(NC(=O)c2cc(-c3ccc(Br)cc3)on2)s1 (stereo not drawn) | 24 | 42* | -51 | 1 | / | -26
COc1cccc(C(c2sc3nc(C)nn3c2O)N2CCc3ccccc3C2)c1 (stereo not drawn) | 52* | -2 | 6 | 0 | / | -9
O=C(c1ccncc1)N1CCN(c2cccc(C(F)(F)F)c2)CC1 | 57* | 2 | -24 | 0 | / | -24
Cc1cccc(NC(=O)CC2NCCNC2=O)c1 (stereo not drawn) | -7 | 1 | -9 | 1 | / | -20
Cc1ccc(-n2nc(C)c(NC(=O)CCl)c2C)cc1 | -1 | 35* | 6 | -1 | 14 | -16
O=C1CCCC2=C1C(c1ccc(O)c(O)c1)Nc1ccc3ncccc3c12 (stereo not drawn) | 77* | -9 | -73 | 5 | 24 | -24
CC(C)c1ccc(NC(=O)Cn2c(=O)oc3cccnc32)cc1 | 27 | / | -14 | / | 22 | 10
CC(C)CNC(=O)c1cccc(NC(=O)c2ccc(Cl)c([N+](=O)[O-])c2)c1 | 5 | -4 | 1 | 45* | 15 | -14
O=C(COC(=O)c1cc(-c2ccco2)nc2ccccc12)NCc1ccccc1 | 37 | 6 | i | 0 | / | -6
COc1cccc(C2SCC(=O)N2c2ccc(Br)cc2)c1OC (stereo not drawn) | 3 | 5 | 9 | -2 | 5 | -11
CC(C)C(NC(=O)OCc1ccccc1)C(=O)N1CCOCCOCCOCC1 (stereo not drawn) | 9 | -1 | 10 | 0 | 11 | -3
CCOC(=O)c1c(C)oc2c1c(C(c1ccccc1)N1CCOCC1)c(O)c1ccccc12 (stereo not drawn) | 58* | -37 | -20 | 1 | / | 60*
CN(C)[C@@H]1C(=O)C(C(=O)NCN2CCCC2)=C(O)[C@@]2(O)C(=O)C3=C(O)c4c(O)cccc4[C@@](C)(O)C3CC12 (stereo partly drawn) | 103* | 2 | -47 | 22 | 6 | 87*
O=C(Nc1nc(-c2cccs2)cs1)c1cccc(S(=O)(=O)N2CCCCC2)c1 | 7 | 5 | -194 | -2 | / | -25
C=CCn1c(SCC(=O)c2[nH]c(C)c(C(=O)OCC)c2C)nc2scc(-c3ccc(OC)c(OC)c3)c2c1=O | 50 | -39 | -24 | 6 | 15 | 84*
CC(=O)N1N=C(c2ccc(Cl)cc2)CC1c1ccco1 (stereo not drawn) | -20 | / | 16 | / | 7 | -40
Cc1ccc(NC(=O)c2noc(C(C)C)c2[N+](=O)[O-])cc1 | 8 | -1 | 58* | -5 | 8 | -15
O=C(N/N=C/c1cc(Br)cc(Br)c1O)c1cccc(N2CCCC2=O)c1 | -29 | -26 | -195 | -3 | 29 | -88
CSc1nc(=S)c2[nH]c(=S)[nH]c2[nH]1 | 51* | / | 15 | / | 11 | -61
COc1cc2ccccc2cc1C(=O)NC(=S)Nc1cc(C(=O)O)ccc1C | 26 | 42* | -4 | 4 | 14 | -34
Cc1cc(=O)c2ccc(C(F)(F)F)cc2[nH]1 | 30 | / | -26 | / | 22 | 83*
CCOC(=O)CSc1nnc2n1C(C)(C)Cc1ccccc1-2 | 92* | 4 | 15 | -3 | / | -11
CN(C)/C=C/C(=O)c1cc(N2CCOCC2)ccc1[N+](=O)[O-] | 12 | 6 | 6 | -1 | 14 | -60
Nc1nnnn1CC(=O)N/N=C/c1cc([N+](=O)[O-])ccc1Cl | -4 | 5 | -19 | 1 | 5 | -30
COc1ccc(O)c(C(=O)/C=C/c2cc3ccccc3o2)c1 | 14 | / | 9 | / | / | 67*
Cc1nn(-c2ccc(Cl)cc2)c(NC(=O)C(C)C)c(-c2ccccc2)c1=O | 13 | / | 1 | / | 25 | -14
Cc1c(C)c(C)c(C(=O)C2CCN(c3ccc([N+](=O)[O-])cn3)CC2)c(C)c1C | -6 | / | 8 | / | -3 | -3
CCc1ccc(NC(=O)N(CCN2CCOCC2)Cc2ccc3c(c2)CCCN3CC)cc1 | 74* | 2 | 25 | -7 | / | -69
O=C(O)CSc1cc(NS(=O)(=O)c2cccc([N+](=O)[O-])c2)c2ccccc2c1O | 76* | / | 40 | / | 20 | 16
CCCC(c1nnnn1Cc1cccs1)N1CCN(C2CCCC2)CC1 (stereo not drawn) | 20 | 5 | -20 | -4 | / | 32
